Article PMC4516694 (Bioorganic & medicinal chemistry, 2015)
Blank lines part the entries; values can stand above or below the compound they belong to.

Tests used:
[1] = target: T1, transfected human CRF1 receptors in HEK293T cells (Homo sapiens, UniProt P34998); assay: In vitro competition binding assay at 23 °C vs. [125I]-Tyr0-sauvagine; settings: for Ki: Ki (nM) ± SEM, vs. [125I]-Tyr0-sauvagine, HEK293T cell membranes
T1 sequence (P34998 24-415): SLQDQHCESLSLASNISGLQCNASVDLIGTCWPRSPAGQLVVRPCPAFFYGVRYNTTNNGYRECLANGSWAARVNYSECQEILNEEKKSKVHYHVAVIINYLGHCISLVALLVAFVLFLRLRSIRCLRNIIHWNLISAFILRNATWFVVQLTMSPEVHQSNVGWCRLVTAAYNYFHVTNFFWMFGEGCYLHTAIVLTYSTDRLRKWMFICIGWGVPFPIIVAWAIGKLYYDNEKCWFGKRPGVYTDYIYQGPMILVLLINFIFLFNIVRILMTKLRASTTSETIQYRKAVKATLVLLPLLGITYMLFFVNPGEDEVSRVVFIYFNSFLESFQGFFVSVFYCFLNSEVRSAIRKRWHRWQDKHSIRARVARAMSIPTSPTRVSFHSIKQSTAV
Outline: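 Human CRF1 plasmid transiently lipofected into HEK293T (DMEM, 10% FBS, grown to 75% confluency); cells harvested 48 h post-transfection; membranes homogenized in pH 7.2 HEPES/MgCl2/EGTA/BSA/aprotinin buffer. ~80 pM [125I]sauvagine plus test compound (10−13–10−5 M final), 2 h, 23 °C; filtered over polyethyleneamine-soaked filters and cold-washed. Triplicates; Ki by one-site competition fit (Kd 0.5 nM); ratios from Ki values.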

CRF1 receptor [2] = assay: Non-human primate microPET imaging; format: in vivo, male cynomolgus monkey; settings: anesthetized cynomolgus monkey
Outline: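 Male cynomolgus monkey on a Siemens MicroPET Focus 220. A Co-57 point-source transmission scan was used for attenuation correction. F-18 radiotracer given by saphenous vein injection, then dynamic imaging for 120 min.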

CRF1 receptor [3] = settings: read-out: Ki, previously reported value; cited from earlier work
Rat microPET imaging = format: in vivo, male Sprague-Dawley rat; settings: anesthetized rat
Outline: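 One male Sprague-Dawley rat on an Inveon microPET/CT: isoflurane induction at 3–4%, maintained at 1–1.5% by nose cone. Prone, warmed with circulating air; Co-57 transmission scan for attenuation correction. F-18 radiotracer given by tail vein injection, then dynamic imaging for 60 min.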

SMILES: CCCCN(CC)c1cc(C)nc2c(-c3ccc(Cl)cc3Cl)c(C)nn12 [Compound 22, N-butyl-3-(2,4-dichlorophenyl)-N-ethyl-2,5-dimethylpyrazolo[1,5-a]pyrimidin-7-amine]
Ki ([1]; 23 °C): 0.46 ± 0.06 nM
Ki (CRF1 receptor [3]): 0.9 ± 0.1 nM

SMILES: CCN(CCOCC[18F])c1cc(C)nc2c(-c3ccc(Cl)cc3Cl)c(C)nn12 [[^18F]27, 3-(2,4-dichlorophenyl)-N-ethyl-N-(2-(2-[^18F]fluoroethoxy)ethyl)-2,5-dimethylpyrazolo[1,5-a]pyrimidin-7-amine]
radioactivity uptake in the skull and sphenoid region / defluorination (CRF1 receptor [2]; microPET TACs): rapid uptake and then a steady washout
specific binding in brain (high vs low CRF1 receptor density regions) (CRF1 receptor [2]; microPET TACs): little or no specific binding
time of peak brain uptake (CRF1 receptor [2]; microPET TACs): 5 to 15 min

SMILES: [2H]C([2H])([18F])C([2H])([2H])C([2H])([2H])C([2H])([2H])N(C)c1cc(C)nc2c(-c3ccc(Cl)cc3Cl)c(C)nn12 [[^18F]28-d8, 3-(2,4-dichlorophenyl)-N-(4-[^18F]fluorobutyl-1,1,2,2,3,3,4,4-d8)-N,2,5-trimethylpyrazolo[1,5-a]pyrimidin-7-amine]
brain uptake and washout compared with the other radiotracers (CRF1 receptor [2]; microPET TACs): very similar to that of [^18F]28
radioactivity uptake in the skull and sphenoid region / defluorination (CRF1 receptor [2]; microPET TACs): reduced somewhat relative to [^18F]28 but defluorination was not completely prevented

SMILES: CCN(CCOCCF)c1cc(C)nc2c(-c3ccc(Cl)cc3Cl)c(C)nn12 [Compound 27, 3-(2,4-dichlorophenyl)-N-ethyl-N-(2-(2-fluoroethoxy)ethyl)-2,5-dimethylpyrazolo[1,5-a]pyrimidin-7-amine]
Ki ([1]; 23 °C): 1.17 ± 0.07 nM
fold loss of affinity relative to 29 ([1]; ratio of Ki values, Table 1): ~ 2.5 fold

SMILES: CCCN(CCC)c1cc(C)nc2c(-c3ccc(Cl)cc3Cl)c(C)nn12 [Compound 21, 3-(2,4-dichlorophenyl)-2,5-dimethyl-N,N-dipropylpyrazolo[1,5-a]pyrimidin-7-amine]
Ki ([1]; 23 °C): 0.47 ± 0.08 nM

Further lines, with some results ahead:

fold stronger binding affinity relative to [18F]28 [1]: ~ 2 fold
brain uptake and washout compared with the other radiotracers (CRF1 receptor [2]; microPET TACs): the overall amount of uptake was less
SMILES: CCN(CCCC[18F])c1cc(C)nc2c(-c3ccc(Cl)cc3Cl)c(C)nn12 [[^18F]29, 3-(2,4-dichlorophenyl)-N-ethyl-N-(4-[^18F]fluorobutyl)-2,5-dimethylpyrazolo[1,5-a]pyrimidin-7-amine]
radioactivity uptake in the skull and sphenoid region / defluorination (CRF1 receptor [2]; microPET TACs): less than that of [^18F]28 and [^18F]28-d8

Ki ([1]; 23 °C): 0.59 ± 0.04 nM
SMILES: Cc1cc(N(CCF)CCCCF)n2nc(C)c(-c3ccc(Cl)cc3Cl)c2n1 [Compound 30, 3-(2,4-dichlorophenyl)-N-(4-fluorobutyl)-N-(2-fluoroethyl)-2,5-dimethylpyrazolo[1,5-a]pyrimidin-7-amine]

Ki ([1]; 23 °C): 0.47 ± 0.1 nM
SMILES: CCN(CCCCF)c1cc(C)nc2c(-c3ccc(Cl)cc3Cl)c(C)nn12 [Compound 29, 3-(2,4-dichlorophenyl)-N-ethyl-N-(4-fluorobutyl)-2,5-dimethylpyrazolo[1,5-a]pyrimidin-7-amine]

radioactivity uptake in the skull and sphenoid region / defluorination (CRF1 receptor [2]; microPET TACs): rapid uptake and then a steady washout
SMILES: Cc1cc(N(C)CCOCC[18F])n2nc(C)c(-c3ccc(Cl)cc3Cl)c2n1 [[^18F]26, 3-(2,4-dichlorophenyl)-N-(2-(2-[^18F]fluoroethoxy)ethyl)-N,2,5-trimethylpyrazolo[1,5-a]pyrimidin-7-amine]
brain uptake and washout compared with the other radiotracers (CRF1 receptor [2]; microPET TACs): entered the brain more rapidly and washed out more rapidly

liver uptake (SUV) (Rat microPET imaging; at 3 min, tail vein injection): 5.4 SUV
brain uptake (SUV) (Rat microPET imaging; at 5 min, tail vein injection): 2 SUV
brain penetrance (Rat microPET imaging; microPET): brain penetrance was achieved
stability to defluorination (bone visualization) (Rat microPET imaging; microPET): stable to defluorination
brain penetrance (CRF1 receptor [2]; microPET): brain penetrance was achieved
specific binding in brain (high vs low CRF1 receptor density regions) (CRF1 receptor [2]; microPET TACs): little or no specific binding
SMILES: Cc1cc(N(C)CCCC[18F])n2nc(C)c(-c3ccc(Cl)cc3Cl)c2n1 [[^18F]28, 3-(2,4-dichlorophenyl)-N-(4-[^18F]fluorobutyl)-N,2,5-trimethylpyrazolo[1,5-a]pyrimidin-7-amine]
radioactivity uptake in the skull and sphenoid region / defluorination (CRF1 receptor [2]; microPET TACs): high radioactivity uptake in the skull, and sphenoid bone and/or sphenoid sinus, suggests defluorination

Ki ([1]; 23 °C): 1.07 ± 0.21 nM
fold loss of affinity relative to 29 ([1]; ratio of Ki values, Table 1): ~ 2.3 fold
SMILES: Cc1cc(N(C)CCCCF)n2nc(C)c(-c3ccc(Cl)cc3Cl)c2n1 [Compound 28, 3-(2,4-dichlorophenyl)-N-(4-fluorobutyl)-N,2,5-trimethylpyrazolo[1,5-a]pyrimidin-7-amine]

decrease in affinity relative to compounds 27, 28, 29 and 30 ([1]; 23 °C): ≥ 10 fold
Ki ([1]; 23 °C): 12.4 ± 1.06 nM
fold loss of affinity relative to 29 ([1]; ratio of Ki values, Table 1): ~ 26 fold
fold loss of affinity upon changing 28 to 26 ([1]; ratio of Ki values, Table 1): ~12 fold
fold lower binding affinity than 27 or 28 ([1]; ratio of Ki values, Table 1): 10 – 12 fold
SMILES: Cc1cc(N(C)CCOCCF)n2nc(C)c(-c3ccc(Cl)cc3Cl)c2n1 [Compound 26, 3-(2,4-dichlorophenyl)-N-(2-(2-fluoroethoxy)ethyl)-N,2,5-trimethylpyrazolo[1,5-a]pyrimidin-7-amine]
